Reference: ChEMBL document CHEMBL2380272, “Biological evaluation of bisbenzaldehydes against four Mycobacterium species” (Eur J Med Chem, 2013)
≈ marks a conversion by molar mass, not a printed value.

Test system: Mycobacterium tuberculosis variant bovis
Experiment: Antimycobacterial activity against Mycobacterium bovis AN5 assessed as growth inhibition after 6 days by luciferase reporter gene assay
Type: functional
Details: AN5, 144 h
Method in brief: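 Mycobacteria carrying the pSMT1 luciferase reporter plasmid. Compounds came from 10 mM DMSO stocks and were serially diluted in 7H9 + 10% FCS. Thawed bacteria were filtered, recovered 1 h at 37 °C, then added at 50 000 RLU/mL. After 6 days of culture, light was read for 10 s after adding 1% n-decanal. Triplicates were run, and MIC50 was the concentration giving 50% growth inhibition.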

Compound	MIC50
O=Cc1ccc(OCCCCCCOc2ccc(C=O)cc2)cc1	0.94 µM (≈ 0.307 µg/mL)
O=Cc1ccc(OCCCCOc2ccc(C=O)cc2)cc1	2.51 µM (≈ 0.749 µg/mL)
O=Cc1ccc(OCCCCCCCCCCOc2ccc(C=O)cc2)cc1	0.81 µM (≈ 0.31 µg/mL)
O=Cc1ccc(OCCCCCCCOc2ccc(C=O)cc2)cc1	0.97 µM (≈ 0.33 µg/mL)
O=Cc1ccc(OCOc2ccc(C=O)cc2)cc1	2.93 µM (≈ 0.751 µg/mL)
O=Cc1ccc(OCCCCCCCCOc2ccc(C=O)cc2)cc1	0.95 µM (≈ 0.337 µg/mL)
O=Cc1ccc(OCCCCCCCCCOc2ccc(C=O)cc2)cc1	1.01 µM (≈ 0.372 µg/mL)
O=Cc1ccc(OCCCOc2ccc(C=O)cc2)cc1	2.65 µM (≈ 0.753 µg/mL)
O=Cc1ccc(OCCOc2ccc(C=O)cc2)cc1	2.41 µM (≈ 0.651 µg/mL)
NNC(=O)c1ccncc1 [ISONIAZID]	< 0.1 µM
O=Cc1ccc(OCCCCCOc2ccc(C=O)cc2)cc1	1.69 µM (≈ 0.528 µg/mL)
O=Cc1ccc(OCCCCCCCCCCCOc2ccc(C=O)cc2)cc1	0.71 µM (≈ 0.282 µg/mL)
O=Cc1ccc(OCCCCCCCCCCCCOc2ccc(C=O)cc2)cc1	0.64 µM (≈ 0.263 µg/mL)
